Data: ChEMBL document CHEMBL4513216, “Probing the Open Global Health Chemical Diversity Library for Multistage-Active Starting Points for Next-Generation Antimalarials” (ACS Infect Dis, 2020)

assay: Toxicity liver stage against HepG2, at 10uM; format: cell-based; parameters: test concentration 10 uM, cell line HepG2-A16-CD81EGFP; settings: human, HepG2-A16-CD81EGFP cells; read-out: INHIBITION
Method in brief: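 Uninfected HepG2-A16-CD81EGFP cells, 3 × 10^3 per well, 1536-well, plated on prespotted compound at 10 μM final, parasite-free screening media added to match infected plates; puromycin 10 μM positive, DMSO 0.5% negative; run in parallel with 48 h PbLuc assay at 37 °C, 5% CO2; viability by CellTiter-Glo luminescence, normalized to controls.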

SMILES	cytotoxicity at 10 µM [%]
CNc1nc2c(c(C(=O)N3CCCC3)n1)CN(Cc1ccco1)CC2	-113
Nc1nc(N)c2c(n1)OC1(CCN(C(=O)CC3CCNCC3)CC1)C2	5.41
COC(=O)C1CCN(C(=O)c2cc(Br)ccc2-n2cnnn2)CC1	4.67
CCCC(=O)NC1CCc2c(ccc(=O)n2Cc2csc(C)n2)C1 (configuration not stated)	3.79
Cn1cnnc1C1CCCN(Cc2nc(Cc3ccccc3)no2)C1 (configuration not stated)	-4.29
Cc1ccccc1C(=O)N1CC(C(=O)NCC2CC2)C2(CCOCC2)C1 (configuration not stated)	3.54
Cc1ncccc1NS(=O)(=O)Cc1cccc(F)c1	2.43
COCCn1ccc(=O)c(OCC(=O)Nc2ccc(Br)cc2)c1C	0.185
Cc1nn(C)c(Cl)c1CNCc1cccnc1N1CCN(C)CC1	-9
CNC(=O)[C@H]1C[C@@H]2CN(S(=O)(=O)c3ccc(F)cc3)C[C@@H]2N1C	-2.97
CC(C)COC(=O)N1CC(=O)N(Cc2ccco2)CC(O)C1 (configuration not stated)	-1.7
CCCS(=O)(=O)N1CCN(CCOC)c2nc(C)ccc2C1	8.07
CN(Cc1ccccc1)CC(O)Cn1cnc2cc(F)ccc2c1=O (configuration not stated)	-5.28
CCOc1ncccc1NC(=O)c1cc(C)sc1C	-6.81
COC(=O)c1cc2c(=O)n(C3CCCC3)ccc2nc1C	-43.9
COc1ccccc1C(=O)N1CCOC2(CCCN(C(C)=O)C2)C1 (configuration not stated)	-72.9
O=C(C1CCOC1)N1CCN(Cc2ccc3c(c2)CCO3)CC1 (configuration not stated)	0.28
CCCn1cnc(NC(=O)NCC2CCS(=O)(=O)C2)n1 (configuration not stated)	10.3
CCc1ccc2nc(-c3cnn(C)c3)cc(C(=O)N3CCCC3)c2c1	0.753
CCOc1cc(CNC(=O)NCc2nc(C)c(C)s2)ccn1	-2.49
CC(C)Nc1ccnc(N2Cc3cnc(C(C)(C)C)nc3C2)n1	8.33
COc1ccccc1-n1cc(C(=O)NCCCn2ccnn2)cn1	-6.01
CCOC(=O)C1CC2(CCOCC2)N2CCC(=O)N12 (configuration not stated)	2.39

SMILES	cytotoxicity at 10 µM [%]
COc1cccc(S(=O)(=O)N2C[C@@H](N(C)C)[C@H](C(C)C)C2)c1	-51.2
COc1cccc(CN(C)C(=O)CSc2ccc3c(c2)OCCO3)c1	-7.97
CC(C)NC(=O)[C@@H]1CN(C(=O)C2CC2)C[C@]12Cc1ccccc1C(=O)N2	1.48
COCCN1CCC2(C1)c1ccccc1S(=O)(=O)N2C (configuration not stated)	11.4
CC(C)COC(=O)N1CC(=O)N(Cc2ccc(Cl)cc2)CC(O)C1 (configuration not stated)	-0.947
CCCC(O)CN1CC(C)(C)CN(C(=O)c2ccc(Cl)cc2)CC1=O (configuration not stated)	2.78
COCC1CCN(C(=O)c2cn(Cc3ccccc3C(F)(F)F)nn2)C1 (configuration not stated)	6.86
COc1ccc(NC(=O)Nc2cnc(N3CCN(C)CC3)nc2)cc1Cl	-19.8
CCCN(Cc1ccccc1)Cn1nc(C)c2c(C)onc2c1=O	-9.98
c1cnc(Nc2ccc(C3CCCCN3Cc3ccncc3)cn2)nc1 (configuration not stated)	-1.57
O=C(c1cc(-c2ccco2)cs1)N1CCCC1	11
CN1CC(C(=O)N2CCC(Oc3ccccc3Cl)CC2)CC1=O (configuration not stated)	9.99
CC(C)c1nnc2n1CCN(c1nc3ccccc3o1)C2	4.12
COCc1nc(C(=O)N2CCCC2c2ccccc2C)cs1 (configuration not stated)	4.28
COc1ccc(/C=C/CN2CCC3(C2)CN(C)C(=O)O3)cc1 (configuration not stated)	0.313
COCCCS(=O)(=O)N1CCN(C(=O)CO)CC1	-0.995
CC(C)Oc1ccccc1CNC(=O)N(C)CC(F)F	-41.5
CCOCC(O)CN1CCN(C(=O)CC(C)C)CC1 (configuration not stated)	-6.98
CCn1c(N)nc2cc(C(=O)N(C)Cc3cc(C(C)(C)C)n[nH]3)cnc21	4.53
CN(Cc1ccc(F)cc1)C(=O)NCC1(N2CCOCC2)CCSC1 (configuration not stated)	-21.9
Cc1ccc(C#N)c(N2CCC(c3nccn3CCN(C)C)CC2)n1	-5.47
Cn1ccc(C(=O)N2CCC(Cc3ccc4ncccc4c3)CC2)n1	13.7
COc1ccc(CNC(C)c2ccc3[nH]c(=O)[nH]c3c2)cc1 (configuration not stated)	-5.04

SMILES	cytotoxicity at 10 µM [%]
O=C(Cc1ccsc1)N1CCCC2(COCCN(CC3CC3)C2)C1 (configuration not stated)	-127
COc1cc(Cl)c(C)cc1NC(=O)CNc1ccn(CC(N)=O)n1	9.8
COc1ccc(CC(=O)N2CCN(c3nccn3C)CC2)cc1	5.06
NC(=O)C1(c2cnccn2)CCCN1Cc1cc2ccccc2o1 (configuration not stated)	-1.19
O=C(Nc1nncs1)NC1CCCc2c1cnn2CCO (configuration not stated)	-17.2
COc1ccccc1N1CCN(Cc2nccc(OC)c2OC)CC1=O	-4
O=c1c2cccc(F)c2ncn1CCN1CCOCC1	2.53
Cc1cccc(NC(=O)NCCCn2nc3ccccn3c2=O)c1C	-6.73
CN(C)S(=O)(=O)N1CCC(Oc2cccnn2)CC1	3.05
CC(NC(=O)CCCc1ccc(Cl)cc1)c1nnn[nH]1 (configuration not stated)	0.292
CCN(CC1CCCO1)S(=O)(=O)c1cc(NC(C)=O)ccc1C (configuration not stated)	1.82
O=C(NCc1cn2c(n1)SCC2)c1ccc(CN2CCCCC2)cc1	-1.08
Cc1cccc(CNC2CC3(CCN(CCO)CC3)c3ccccc32)n1 (configuration not stated)	-110
CCOC(=O)C1CCCCN1Cc1c[nH]nc1-c1ccc(F)cc1F (configuration not stated)	-0.545
CC(NC(=O)N1CCNC(=O)CC1)c1ccc(C(F)(F)F)cc1 (configuration not stated)	13.7
COCC(C)(C#N)NC(=O)COc1ccccc1Br (configuration not stated)	5.67
COCC(=O)N1CC[C@@H]2CN(Cc3cccnc3)S(=O)(=O)[C@@H]2CC1	-113
CC(C)CCCNC(=O)Nc1ccc(F)c(C(N)=O)c1	-2.73
CN(C)S(=O)(=O)N1CCC(c2ccncc2)CC1	-27.6
COCCNc1nc(-c2ccc(S(=O)(=O)N3CCCCC3)cc2)cs1	-42
Cn1ncc(N2CCN(Cc3ccc(S(C)(=O)=O)cc3)CC2)cc1=O	-1.44
CCn1c(=O)[nH]c2cn(-c3cccc(Cl)c3)c(=O)n21	0.0452
Cn1cc(N2CC3(CCN(C(=O)c4cccn4C)CC3)OCC2=O)cn1	-81.1

SMILES	cytotoxicity at 10 µM [%]
Cc1ccccc1COCCOCn1c(C)cc(=O)[nH]c1=O	2.56
O=C(c1ccc[nH]1)N1CCCC2(CCCN2Cc2cccnc2)C1 (configuration not stated)	3.83
c1ccc(N2CCOC(Cc3cccnc3)C2)cc1 (configuration not stated)	-26.3
Cc1ncsc1CCN(C)C(=O)c1ccc(Cn2cnnn2)cc1	-9.17
CCc1nc(C2CCCN2CC(=O)Nc2cc(C)on2)no1 (configuration not stated)	-3.08
Cn1c(NCCN2CCCCCC2)c(C#N)c(=O)n(C)c1=O	0.0687
CCOCCC(=O)N1CC(=O)Nc2cc(Br)ccc21	6.87
Cc1ccc(CN(C)Cc2nc3c(cnn3C)c(=O)[nH]2)o1	-0.972
O=C(NC1CCCCC1)N1C[C@@H]2OCCN(C(=O)c3ccco3)[C@@H]2C1	-152
O=C(NCCNc1cc(N2CCCC2)cnn1)Nc1ccccc1F	-0.367
COc1ncc(-c2cc(-c3ccn(C)c3)nc(N)c2C#N)cn1	0.471
c1cc(CN2CCC(c3ccnc4nccn34)C2)ccn1 (configuration not stated)	1.58
Cc1ccnc(OCC(=O)N2CCC(C(N)=O)CC2)n1	-17.7
COc1ccc(-c2ccc(C(=O)NS(C)(=O)=O)c(F)c2)cc1	5.7
O=C(CN1CCCNC1=O)N(Cc1ccccc1)CC(F)F	5.9
CNC(=O)C(C)(C)CNC(=O)Nc1ccc(C)cn1	0.973
CC(C)(C)c1csc(CCNC(=O)C(c2ccccc2)n2cnnn2)n1 (configuration not stated)	6.53
CNS(=O)(=O)CC(=O)N(Cc1ccccc1)c1ccc(C)cc1	2.53
Cc1ccc(CN(CCCn2ccnc2)Cc2cnn(C)c2)s1	-18
COc1ccc(CN2CCC(C(N)=O)CC2)cc1SC(F)(F)F	-20.3
CCCN1CC2(CCN(c3ccc(C(C)=O)cn3)CC2)CC1C(=O)O (configuration not stated)	-0.909
CC(C)NC(=O)[C@H]1C[C@@H]2[C@@H](C1)OCCN2Cc1ccncc1	6.62
O=C1Nc2ccccc2C12CCN(Cc1nccs1)CC2	-0.243

SMILES	cytotoxicity at 10 µM [%]
CC(C)(C(=O)NCCCc1nc2ccccc2[nH]1)n1cc(Cl)cn1	4.05
Cc1noc(C2CCCN(C(=O)c3cc(Cl)c(Cl)n3C)C2)n1 (configuration not stated)	13.6
O=C(Nc1cccn(Cc2ccccc2)c1=O)c1ccncc1F	14.8
CC(C)(C)c1ncc(C(=O)NC(C(N)=O)c2ccccc2)s1 (configuration not stated)	-1.96
CNc1cc(C)nc(N2CCC3(CC2)[C@H](O)C[C@@H]3O)n1	-17.5
CCc1nsc(N2CCn3c(nnc3C(F)(F)F)C2)n1	-0.657
CN(C)c1cccc(C2CCN(c3ncccn3)CC2)n1	-8.41
CC1CCN(C(CNC(=O)Cn2cccn2)c2cccs2)CC1 (configuration not stated)	-16
Cc1cc(N2CCCCC2Cn2nc(C)cc2C)n2ncnc2n1 (configuration not stated)	-1.38
CC(NC(=O)N1CCN(CCc2ccccc2)CC1)c1nncn1C (configuration not stated)	0.0722
CC(=O)OC1CN(c2nc3c(Cl)cccc3s2)C1	-0.745
CCNS(=O)(=O)C1CCN(C(=O)c2c(F)cc(F)cc2F)C1 (configuration not stated)	7.43
Cc1ccn(-c2cccc(C(=O)N3CCCC(n4ccnc4C)C3)c2)n1 (configuration not stated)	-14.2
O=C(NC[C@H]1OC[C@@H]2CCN(c3ccccn3)C[C@@H]21)c1ccco1	1.32
CSc1c[nH]nc1NS(=O)(=O)c1cc(F)ccc1Cl	-7.23
CCCc1nc(CNC2(c3nccs3)CCCC2)cs1	2.63
CSCc1cc(F)ccc1CNC(=O)N1CCOCC1	8.06
CC(CO)NC(=O)c1ccc(NCc2cc(C#N)ccc2F)cc1 (configuration not stated)	1.98
CCC(CO)N(Cc1cccnc1)Cc1ccc(-c2ccn[nH]2)s1 (configuration not stated)	-1.55
CC(C)C(=O)N1CCCC(Cc2cccnc2)C1 (configuration not stated)	-1.55
